In ChEMBL document CHEMBL4138048, “Synthesis of substituted 2H-benzo[e]indazole-9-carboxylate as a potent antihyperglycemic agent that may act through IRS-1, Akt and GSK-3β pathways” (Medchemcomm, 2017):
Activity calls are given as the source filed them. No cut-off for these calls is given here.

Tests used:
L6 [1] = assay: Stimulation of [3H]2-deoxyglucose uptake in rat L6 cells incubated for 16 hrs by scintillation counting method; type: functional, cell-based
How it was run: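 L6 myotubes incubated with the compound […]; insulin at 100 nM for 20 min served as the positive control. Uptake of ³H-2-deoxyglucose measured and expressed as fold stimulation relative to the control condition.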

Mus musculus [2] = assay: Antihyperglycemic activity in db/db mouse assessed as reduction in blood glucose level at 3 to 30 mg/kg, po qd for 15 days by oral glucose tolerance test; type: functional, organism-based
How it was run: (§1)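 Type 2 diabetic db/db mice dosed orally once a day for 15 days at 3, 10 or 30 mg/kg, with pioglitazone at 10 mg/kg as standard. Blood glucose measured daily and profile compared with vehicle-treated animals. Mean % change in 5 animals per group.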

HepG2 [3] = assay: Stimulation of [3H]2-deoxyglucose uptake in human HepG2 cells at 10 uM incubated for 16 hrs by scintillation counting method; type: functional, cell-based
Mus musculus [4] = assay: Toxicity in db/db mouse assessed as effect on body weight level at 3 to 30 mg/kg, po qd for 15 days by oral glucose tolerance test; type: organism-based; details: in vivo, 360 h
[5] = target: T1, Tyrosine-protein phosphatase non-receptor type 1 (Rattus norvegicus) (UniProt P20417); assay: Inhibition of PTP1B in rat L6 cells assessed as increase in insulin-stimulated Akt Ser473 phosphorylation at 10 to 25 uM pre-incubated for 16 hrs before insulin stimulation for 10 mins by Western blot method; type: cell-based
T1 sequence (whole entry): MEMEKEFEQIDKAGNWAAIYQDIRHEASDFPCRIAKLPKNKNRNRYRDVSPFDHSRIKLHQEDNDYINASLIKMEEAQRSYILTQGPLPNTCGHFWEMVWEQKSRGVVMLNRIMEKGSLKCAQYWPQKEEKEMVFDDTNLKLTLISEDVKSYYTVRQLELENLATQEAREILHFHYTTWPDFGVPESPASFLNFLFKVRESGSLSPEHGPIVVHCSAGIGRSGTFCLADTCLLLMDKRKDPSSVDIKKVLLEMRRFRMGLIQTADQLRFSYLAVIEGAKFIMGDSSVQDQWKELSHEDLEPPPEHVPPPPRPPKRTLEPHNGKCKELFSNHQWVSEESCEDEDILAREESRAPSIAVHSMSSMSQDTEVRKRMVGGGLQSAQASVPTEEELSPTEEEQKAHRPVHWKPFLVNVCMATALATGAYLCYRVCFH
How it was run: (§2)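 L6 myotubes treated for 16 h with the compound at the indicated concentrations, then stimulated with insulin (100 nM) for 10 min. Cells lysed and analysed by western blot. Densitometry of p-IRS-1, p-AKT and p-GSK, each relative to its total form. Compared with control and with insulin-treated control.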

Mus musculus [6] = assay: Antihyperglycemic activity in db/db mouse assessed as increase in HDL-C level at 10 mg/kg, po qd for 15 days; type: functional
How it was run: (§3)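 db/db mice given 3, 10 or 30 mg/kg orally once a day for 15 consecutive days, alongside vehicle controls. Serum triglyceride, total cholesterol, HDL-C and insulin measured, along with fasting blood glucose. Expressed as mean % change in 5 animals per group versus control.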

Mus musculus [7] = assay: Antihyperglycemic activity in db/db mouse assessed as reduction in serum insulin level at 3 to 30 mg/kg, po qd for 15 days; type: functional, organism-based; how it was run: as §3
Mus musculus [8] = assay: Antihyperglycemic activity in db/db mouse assessed as increase in HDL-C level at 3 mg/kg, po qd for 15 days; type: functional; how it was run: as §3
Mus musculus [9] = assay: Antihyperglycemic activity in db/db mouse assessed as reduction in triglyceride level at 10 mg/kg, po qd for 15 days; type: functional; parameters: scale not given: the % may be the effect or the level left; how it was run: as §3
Rattus norvegicus = assay: Antihyperglycemic activity in albino Wistar rat assessed as inhibition of postprandial hyperglycemia at 100 mg/kg, po dosed 30 mins before sucrose load and measured 30 to 120 mins post sucrose injection by glucometry; type: functional
How it was run: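 Normal albino rats given an oral sucrose load, with a single oral dose of 100 mg/kg b.wt. Blood glucose profile followed after the load, and glucose AUC taken over 0–2 h. Percent inhibition of the postprandial rise in blood glucose calculated against control. Mean % change in 5 animals per group.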

Mus musculus [10] = assay: Antihyperglycemic activity in db/db mouse assessed as reduction in fasting blood glucose level at 30 mg/kg, po qd for 15 days; type: functional; parameters: scale not given: the % may be the effect or the level left; how it was run: as §3
Mus musculus [11] = assay: Antihyperglycemic activity in db/db mouse assessed as reduction in cholesterol level at 3 mg/kg, po qd for 15 days; type: functional; parameters: scale not given: the % may be the effect or the level left; how it was run: as §3
Mus musculus [12] = assay: Antihyperglycemic activity in db/db mouse assessed as reduction in insulin level at 3 mg/kg, po qd for 15 days; type: functional; parameters: scale not given: the % may be the effect or the level left; how it was run: as §3
L6 [13] = assay: Cytotoxicity in rat L6 cells assessed as reduction in cell viability at 1 to 50 uM by MTT assay; type: cell-based; details: l6, 50 µM
Mus musculus [14] = assay: Antihyperglycemic activity in db/db mouse assessed as reduction in fasting blood glucose level at 3 mg/kg, po qd for 15 days; type: functional; parameters: scale not given: the % may be the effect or the level left; how it was run: as §3
Mus musculus [15] = assay: Antihyperglycemic activity in db/db mouse assessed as reduction in insulin level at 30 mg/kg, po qd for 15 days; type: functional; parameters: scale not given: the % may be the effect or the level left; how it was run: as §3
Mus musculus [16] = assay: Antihyperglycemic activity in db/db mouse assessed as reduction in cholesterol level at 10 mg/kg, po qd for 15 days; type: functional; parameters: scale not given: the % may be the effect or the level left; how it was run: as §3
Mus musculus [17] = assay: Antihyperglycemic activity in db/db mouse assessed as improvement on glucose tolerance by measuring blood glucose AUC level at 10 mg/kg, po qd for 10 days by oral glucose tolerance test; type: functional
How it was run: (§4)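 db/db mice dosed orally once daily for 15 consecutive days at 3, 10 or 30 mg/kg, with vehicle controls and pioglitazone at 10 mg/kg. Oral glucose tolerance tests on day 10 and day 15. Overall improvement in glucose tolerance calculated against vehicle control. Mean % change in 5 animals per group.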

Mus musculus [18] = assay: Antihyperglycemic activity in db/db mouse assessed as improvement on glucose tolerance by measuring blood glucose AUC level at 30 mg/kg, po qd for 15 days by oral glucose tolerance test; type: functional; how it was run: as §4
[19] = target: T1, Tyrosine-protein phosphatase non-receptor type 1 (Rattus norvegicus); assay: Inhibition of PTP1B in rat L6 cells assessed as increase in insulin-stimulated IRS1 tyrosine phosphorylation pre-incubated for 16 hrs before insulin stimulation for 10 mins by Western blot method; type: cell-based; how it was run: as §2
Mus musculus [20] = assay: Antihyperglycemic activity in db/db mouse assessed as improvement on glucose tolerance by measuring blood glucose AUC level at 3 to 30 mg/kg, po qd for 15 days by oral glucose tolerance test; type: functional, organism-based; how it was run: as §4
Mus musculus [21] = assay: Antihyperglycemic activity in db/db mouse assessed as reduction in blood glucose level at 30 mg/kg, po qd and measured on day 7 by oral glucose tolerance test; type: functional, organism-based; how it was run: as §1
Mus musculus [22] = assay: Antihyperglycemic activity in db/db mouse assessed as increase in HDL-C level at 30 mg/kg, po qd for 15 days; type: functional; how it was run: as §3
HepG2 [23] = assay: Inhibition of glucagon-mediated glucose release in human HepG2 cells at 10 uM incubated for 24 hrs by Amplex red glucose/glucose oxidase assay; type: functional, cell-based
Mus musculus [24] = assay: Antihyperglycemic activity in db/db mouse assessed as improvement on glucose tolerance by measuring blood glucose AUC level at 3 mg/kg, po qd for 10 days by oral glucose tolerance test; type: functional; how it was run: as §4

COC(=O)c1c(SC)cc(-c2ccc(C)cc2)c2c1-c1cn(-c3ccccc3)nc1CC2
Activity (L6 [1]): Dose-dependent effect | Activity (Mus musculus [2]): Dose-dependent effect | Activity (HepG2 [3]): Active | Activity (Mus musculus [4]): Non-Toxic | inhibition [5]: Active | Activity (Mus musculus [6]): 10.9% | Activity (Mus musculus [7]): Dose-dependent effect | Activity (Mus musculus [8]): 6.27% | Activity (Mus musculus [9]): 13.2% | inhibition in vivo at 100 mg/kg (Rattus norvegicus): 35.8% | Activity (Mus musculus [10]): 31.9% | Activity (Mus musculus [11]): 11.5% | Activity (Mus musculus [12]): 6.57% | Activity (L6 [13]): Non-Toxic | Activity (Mus musculus [14]): 10.1% | Activity (Mus musculus [15]): 30.5% | Activity (Mus musculus [16]): 15.3% | Activity (Mus musculus [17]): 13.9% | Activity (Mus musculus [18]): 31.6% | inhibition [19]: Dose-dependent effect | Activity (Mus musculus [20]): Dose-dependent effect | Activity (Mus musculus [21]): Active | Activity (Mus musculus [22]): 20.5% | inhibition (HepG2 [23]): Active | Activity (Mus musculus [24]): 7.84%
